# Measured values from ChEMBL document CHEMBL4257553, “Novel organophosphorus aminopyrimidines as unique structural DNA-targeting membrane active inhibitors towards drug-resistant methicillin-resistant Staphylococcus aureus” (Medchemcomm, 2018).
# Experiments:
# Format in all cases: functional
# Escherichia coli [1] = assay: Antibacterial activity against Escherichia coli after 24 hrs by microbroth dilution method
# In short: (§1)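 Tested by CLSI-standard broth microdilution against a panel of eleven bacterial strains, Gram-positive and Gram-negative, including MRSA.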
# Staphylococcus aureus [2] = assay: Antibacterial activity against Staphylococcus aureus ATCC 29213 after 24 hrs by microbroth dilution method; details: ATCC 29213, 24 h; in short: as §1
# Pseudomonas aeruginosa [3] = assay: Antibacterial activity against Pseudomonas aeruginosa ATCC 27853 after 24 hrs by microbroth dilution method; details: ATCC 27853, 24 h; in short: as §1
# Klebsiella pneumoniae = assay: Antibacterial activity against Klebsiella pneumoniae after 24 hrs by microbroth dilution method; in short: as §1
# Staphylococcus aureus [4] = assay: Antibacterial activity against methicillin resistant Staphylococcus aureus after 24 hrs by microbroth dilution method; in short: as §1
# Staphylococcus aureus [5] = assay: Antibacterial activity against Staphylococcus aureus after 24 hrs by microbroth dilution method; in short: as §1
# Enterococcus faecalis = assay: Antibacterial activity against Enterococcus faecalis after 24 hrs by microbroth dilution method; in short: as §1
# Pseudomonas aeruginosa [6] = assay: Antibacterial activity against Pseudomonas aeruginosa after 24 hrs by microbroth dilution method; in short: as §1
# Acinetobacter baumannii = assay: Antibacterial activity against Acinetobacter baumannii after 24 hrs by microbroth dilution method; in short: as §1
# Staphylococcus aureus [7] = assay: Antibacterial activity against Staphylococcus aureus ATCC 25923 after 24 hrs by microbroth dilution method; details: ATCC 25923, 24 h; in short: as §1
# Escherichia coli [8] = assay: Antibacterial activity against Escherichia coli ATCC 25922 after 24 hrs by microbroth dilution method; details: ATCC 25922, 24 h; in short: as §1
# Aspergillus fumigatus [9] = assay: Potency index, ratio of fluconazole MIC to compound MIC for antifungal activity against Aspergillus fumigatus
# Aspergillus fumigatus [10] = assay: Antifungal activity against Aspergillus fumigatus after 24 hrs by microbroth dilution method
# Candida albicans = assay: Antifungal activity against Candida albicans ATCC 90023 after 24 hrs by microbroth dilution method; details: ATCC 90023, 24 h
Compound,MIC (Escherichia coli [1]),MIC (Staphylococcus aureus [2]),MIC (Pseudomonas aeruginosa [3]),MIC (Klebsiella pneumoniae),MIC (Staphylococcus aureus [4]),MIC (Staphylococcus aureus [5]),MIC (Enterococcus faecalis),MIC (Pseudomonas aeruginosa [6]),MIC (Acinetobacter baumannii),MIC (Staphylococcus aureus [7]),MIC (Escherichia coli [8]),Ratio (Aspergillus fumigatus [9]),MIC (Aspergillus fumigatus [10]),MIC (Candida albicans)
CCn1cc(C(=O)O)c(=O)c2cc(F)c(N3CCNCC3)cc21 [NORFLOXACIN],16 µg/mL,2 µg/mL,0.5 µg/mL,4 µg/mL,8 µg/mL,0.5 µg/mL,4 µg/mL,2 µg/mL,8 µg/mL,1 µg/mL,8 µg/mL,,,
O=[N+]([O-])c1ccc(C(Nc2ncccn2)P(=O)(O)O)cc1 (stereo not drawn),128 µg/mL,128 µg/mL,256 µg/mL,256 µg/mL,128 µg/mL,128 µg/mL,128 µg/mL,128 µg/mL,256 µg/mL,128 µg/mL,128 µg/mL,16,> 16 µg/mL,
CCOP(=O)(OCC)C(Nc1ncccn1)c1ccc(Cl)cc1 (stereo not drawn),512 µg/mL,256 µg/mL,8 µg/mL,128 µg/mL,64 µg/mL,256 µg/mL,32 µg/mL,256 µg/mL,128 µg/mL,64 µg/mL,256 µg/mL,16,> 16 µg/mL,8 µg/mL
OC(Cn1cncn1)(Cn1cncn1)c1ccc(F)cc1F [FLUCONAZOLE],,,,,,,,,,,,,> 16 µg/mL,
CCOP(=O)(OCC)C(Nc1ncccn1)c1ccc(Cl)cc1Cl (stereo not drawn),256 µg/mL,64 µg/mL,8 µg/mL,64 µg/mL,8 µg/mL,64 µg/mL,32 µg/mL,64 µg/mL,64 µg/mL,8 µg/mL,16 µg/mL,16,> 16 µg/mL,8 µg/mL
CCOP(=O)(OCC)C(Nc1ncccn1)c1ccc(OC)cc1 (stereo not drawn),256 µg/mL,256 µg/mL,4 µg/mL,256 µg/mL,256 µg/mL,256 µg/mL,64 µg/mL,128 µg/mL,128 µg/mL,64 µg/mL,256 µg/mL,16,> 16 µg/mL,
CCCCc1nc(Cl)c(C(Nc2ncccn2)P(=O)(OCC)OCC)n1CC (stereo not drawn),256 µg/mL,256 µg/mL,256 µg/mL,128 µg/mL,256 µg/mL,512 µg/mL,64 µg/mL,256 µg/mL,256 µg/mL,128 µg/mL,256 µg/mL,16,> 16 µg/mL,
C#CCn1c(CCCC)nc(Cl)c1C(Nc1ncccn1)P(=O)(OCC)OCC (stereo not drawn),256 µg/mL,256 µg/mL,256 µg/mL,256 µg/mL,128 µg/mL,64 µg/mL,256 µg/mL,256 µg/mL,128 µg/mL,32 µg/mL,128 µg/mL,16,> 16 µg/mL,
CCOP(=O)(OCC)C(Nc1ncccn1)c1ccccc1Cl (stereo not drawn),256 µg/mL,128 µg/mL,128 µg/mL,32 µg/mL,8 µg/mL,128 µg/mL,128 µg/mL,128 µg/mL,128 µg/mL,128 µg/mL,64 µg/mL,16,> 16 µg/mL,
O=P(O)(O)C(Nc1ncccn1)c1ccc(F)cc1 (stereo not drawn),256 µg/mL,256 µg/mL,128 µg/mL,256 µg/mL,128 µg/mL,256 µg/mL,256 µg/mL,256 µg/mL,256 µg/mL,128 µg/mL,128 µg/mL,16,> 16 µg/mL,
